Data published in ChEMBL document CHEMBL4184229, “Synthesis, biological evaluation and docking study of a new series of di-substituted benzoxazole derivatives as selective COX-2 inhibitors and anti-inflammatory agents” (Bioorg Med Chem, 2018).

Key:
[1] = molecular target: T1, Prostaglandin G/H synthase 1 (Ovis aries, UniProt P05979); experiment: Inhibition of ovine COX1 assessed as reduction in Prostaglandin production by enzyme immunoassay
T1 sequence (P05979 whole entry): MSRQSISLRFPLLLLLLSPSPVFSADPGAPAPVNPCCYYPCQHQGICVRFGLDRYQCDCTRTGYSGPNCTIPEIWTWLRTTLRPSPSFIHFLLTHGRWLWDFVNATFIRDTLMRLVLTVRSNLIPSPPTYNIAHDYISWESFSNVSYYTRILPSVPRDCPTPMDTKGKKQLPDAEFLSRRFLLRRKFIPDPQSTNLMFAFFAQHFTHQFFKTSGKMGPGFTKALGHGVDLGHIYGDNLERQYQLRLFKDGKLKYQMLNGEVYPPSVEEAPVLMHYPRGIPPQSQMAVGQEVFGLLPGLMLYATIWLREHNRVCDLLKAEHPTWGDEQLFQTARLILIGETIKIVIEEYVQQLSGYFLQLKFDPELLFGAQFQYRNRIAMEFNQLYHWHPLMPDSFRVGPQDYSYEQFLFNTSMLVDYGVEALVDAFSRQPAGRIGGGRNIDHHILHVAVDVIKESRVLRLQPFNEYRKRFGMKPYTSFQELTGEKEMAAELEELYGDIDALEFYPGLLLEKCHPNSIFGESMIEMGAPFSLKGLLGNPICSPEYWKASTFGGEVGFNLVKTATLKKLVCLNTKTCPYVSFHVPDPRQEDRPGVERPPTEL
Outline: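 Enzyme immunoassay kit with ovine COX-1 (human recombinant COX-2 also supplied). Colour intensity read spectrophotometrically; signal is proportional to PG tracer bound to the well and inversely proportional to free PG in the well. Inhibition calculated against control incubations. IC50 taken from the log concentration vs % inhibition curve.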

[2] = tested on: Rattus norvegicus; experiment: Ulcerogenicity in Wistar albino rat assessed as severity index at 60 mg/kg, po measured after 6 hrs; assay type: toxicity, organism-based; conditions: in vivo
[3] = tested on: Rattus norvegicus; experiment: Anti-inflammatory activity against carrageenan-induced Wistar albino rat paw edema model assessed as paw edema volume at 20 mg/kg, po pretreated for 30 mins followed by carrageenan-challenge measured immediately by plethysmographic method (reference value: 0.7 ml); assay type: functional
[4] = tested on: Rattus norvegicus; experiment: Anti-inflammatory activity against carrageenan-induced Wistar albino rat paw edema model assessed as paw edema volume at 20 mg/kg, po pretreated for 30 mins followed by carrageenan-challenge measured after 3 hrs by plethysmographic method (reference value: 1.14 ml); assay type: functional
[5] = tested on: Rattus norvegicus; experiment: Anti-inflammatory activity against carrageenan-induced Wistar albino rat paw edema model assessed as inhibition of paw edema at 20 mg/kg, po pretreated for 30 mins followed by carrageenan-challenge measured at 1 hr interval for 3 hrs by plethysmographic method relative to control; assay type: functional
Outline: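 Wistar albino rats housed at 25-28 °C, 50–65% relative humidity, 12 h light/dark cycle; five per group. Oral dosing; control group given an equivalent volume of normal saline. Half an hour later, 0.1 ml of 1.0% w/v carrageenan in 0.9% saline injected into the sub-plantar tissue of the hind paw. […] Values taken at 3 h as mean ± SEM; Tukey's test versus control.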

SMILES	IC50 [1]	UI [2]	Activity [3]	Activity [4]	inhibition in vivo at 20 mg/kg [5]
COc1ccc(-c2nc3cc(NC(=O)c4cc([N+](=O)[O-])ccc4Cl)ccc3o2)cc1OC	10.2 µM				
COc1ccc(-c2nc3cc(NC(=O)c4ccc(Cl)cc4)ccc3o2)cc1OC	7.32 µM				
COc1ccc(-c2nc3cc(NC(=O)c4ccc(O)cc4)ccc3o2)cc1OC	58.2 µM				
COc1ccc(-c2nc3cc(NC(=O)c4ccc([N+](=O)[O-])cc4Cl)ccc3o2)cc1OC	5.15 µM	1	0.71 mL	0.77 mL	72.7%
COc1ccc(-c2nc3cc(NC(=O)c4ccc(C)cc4)ccc3o2)cc1OC	7.84 µM				
COc1ccc(-c2nc3cc(NC(=O)c4ccc([N+](=O)[O-])cc4)ccc3o2)cc1OC	3.23 µM	1.8	0.71 mL	0.8 mL	79.5%
COc1ccc(-c2nc3cc(NC(=O)c4ccccc4Br)ccc3o2)cc1OC	10.1 µM				
COc1ccc(-c2nc3cc(NC(=O)c4ccccc4C)ccc3o2)cc1OC	9.21 µM				
CC(C)Cc1ccc(C(C)C(=O)O)cc1 (configuration not stated) [IBUPROFEN]		2.2			65.9%

Second part, led by results:

IC50 [1]	SMILES	UI [2]	Activity [3]	Activity [4]	inhibition in vivo at 20 mg/kg [5]
8.82 µM	COc1ccc(-c2nc3cc(NC(=O)c4cccc(Cl)c4)ccc3o2)cc1OC				
1.02 µM	COc1ccc(-c2nc3cc(NC(=O)c4ccccc4Cl)ccc3o2)cc1OC	0.8	0.66 mL	0.74 mL	84.1%
8.2 µM	COc1ccc(C(=O)Nc2ccc3oc(-c4ccc(OC)c(OC)c4)nc3c2)cc1OC				
5.21 µM	COc1ccc(-c2nc3cc(NC(=O)c4cccc(C)c4)ccc3o2)cc1OC				
6.02 µM	COc1cc(OC)cc(C(=O)Nc2ccc3oc(-c4ccc(OC)c(OC)c4)nc3c2)c1	2.1	0.67 mL	0.81 mL	68.2%
6.2 µM	COc1ccc(-c2nc3cc(NC(=O)c4ccccc4)ccc3o2)cc1OC				
5.52 µM	COc1ccc(-c2nc3cc(NC(=O)c4cccc([N+](=O)[O-])c4)ccc3o2)cc1OC		0.57 mL	0.77 mL	54.5%
16.3 µM	COc1ccc(C(=O)Nc2ccc3oc(-c4ccc(OC)c(OC)c4)nc3c2)cc1				
